We go through 8 compounds from ChEMBL document CHEMBL1165916, “Interactions of 1-methyl-3-phenylpyrrolidine and 3-methyl-1-phenyl-3-azabicyclo[3.1.0]hexane with monoamine oxidase B” (Bioorg Med Chem, 2010).

Calls of active or inactive are those of the source. No cut-off for these calls is given here.

Data set [1] is filed under the species Papio hamadryas. The experiment in a line: Activity at baboon liver mitochondrial MAO-B assessed as H2O2 production at 500 uM after 6 to 15 mins pretreated with (R)-deprenyl. The gist of the method: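 Mitochondria (0.3 mg protein/mL) were preincubated with (R)-deprenyl at 37 °C in 100 mM sodium phosphate, pH 7.4. They were then added to 500 µM substrate to give 0.15 mg protein/mL, with chromogenic solution, at 37 °C. Reactions were stopped with (R)-deprenyl, and H2O2 was measured by peroxidase-coupled spectrophotometry. Values were compared with fully active controls preincubated without inactivator.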

Data set [2] is filed under the species Papio hamadryas. The experiment in a line: Activity at baboon liver mitochondrial MAO-B assessed as initial rate of H2O2 production after 12.5 mins assessed per mg of mitochondrial protein. Summed up: (§1)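 Baboon liver mitochondrial fraction (0.15 mg protein/mL; protein by Bradford) was incubated with substrate in 100 mM sodium phosphate, pH 7.4, at 37 °C for 12.5 min. (R)-Deprenyl (5 mM stock) was added and the samples were placed on ice, then centrifuged. H2O2 was read by peroxidase-coupled spectrophotometry against an 11–88 µM calibration. Initial rates were taken at eight substrate levels, in duplicate. Km and Vmax came from a Michaelis–Menten fit, with rates as nmol H2O2/min-mg protein.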

For data set [3], the species on record is Papio hamadryas. The experiment in a line: Activity at baboon liver mitochondrial MAO-B assessed as initial rate of H2O2 production after 12.5 mins. The gist of the method:
as §1

Data set [4] is filed under the species Papio hamadryas. The experiment in a line: Ratio of Vmax to Km for baboon liver mitochondrial MAO-B assessed per mg of protein after 12.5 mins. The gist of the method:
as §1

For data set [5], the system named is Mus musculus. The experiment in a line: Neurotoxicity in C57BL/6 mouse assessed as depletion of dopamine level in striatum at 167 umol/kg, ip after 7 days by HPLC-ECD analysis relative to control. The data set is classed as toxicity, organism-based. Particulars: in vivo, 168 h. Summed up: (§2)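 Saline controls run alongside. Mice killed by cervical dislocation 7 days later. Striatal dopamine measured by HPLC-ECD, means ± SEM.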

Data set [6] is filed under the species Papio hamadryas. The experiment in a line: Activity at baboon liver mitochondrial MAO-B assessed as H2O2 production at 250 uM after 20 mins. Summed up:
(§3)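 Baboon liver mitochondria (0.15 mg protein/mL) incubated with substrate and chromogenic solution at 37 °C in 100 mM sodium phosphate, pH 7.4. Reactions stopped at 2.5–20 min with (R)-deprenyl on ice and centrifuged. H2O2 read by peroxidase-coupled spectrophotometric assay against an 11–88 µM calibration. Triplicate, means ± SEM.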

The species named for data set [7] is Papio hamadryas. The experiment in a line: Activity at baboon liver mitochondrial MAO-B assessed as H2O2 production at Vmax concentration after 20 mins.
The species named for data set [8] is Papio hamadryas. The experiment in a line: Activity at baboon liver mitochondrial MAO-B assessed as H2O2 production at 500 uM after 20 mins pretreated with MAOB inhibitor (R)-deprenyl.
Data set [9] is filed under the species Papio hamadryas. The experiment in a line: Activity at baboon liver mitochondrial MAO-B assessed as initial rate of H2O2 production after 20 mins assessed per mg of mitochondrial protein. Summed up:
(§4)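 Incubation time was set within the linear range for each substrate. Stopped with (R)-deprenyl on ice; peroxidase-coupled spectrophotometric read-out. Rates in nmol/min-mg protein, fitted to Michaelis–Menten. Triplicate or duplicate.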

Data set [10] is filed under the species Papio hamadryas. The experiment in a line: Activity at baboon liver mitochondrial MAO-B assessed as initial rate of H2O2 production after 20 mins. The gist of the method:
as §4

Data set [11] is filed under the species Papio hamadryas. The experiment in a line: Ratio of Vmax to Km for baboon liver mitochondrial MAO-B assessed per mg of protein after 20 mins. The gist of the method:
as §4

The test system of data set [12] is Mus musculus. The experiment in a line: Neurotoxicity in C57BL/6 mouse assessed as depletion of dopamine level in striatum at 238 umol/kg, ip after 7 days by HPLC-ECD analysis relative to control. The conditions noted are these: in vivo, 168 h. The format is toxicity, organism-based. The gist of the method:
as §2

The species named for data set [13] is Papio hamadryas. The experiment in a line: Activity at baboon liver mitochondrial MAO-B assessed as initial rate of H2O2 production after 15 mins assessed per mg of mitochondrial protein. The gist of the method:
as §4

The species entered for data set [14] is Papio hamadryas. The experiment in a line: Activity at baboon liver mitochondrial MAO-B assessed as initial rate of H2O2 production after 8 mins assessed per mg of mitochondrial protein. The gist of the method: (§5)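 Baboon liver mitochondria stored at −70 °C and diluted with phosphate buffer containing 50% glycerol. MAO-B at 0.15 mg protein/mL in 100 mM sodium phosphate, pH 7.4, 37 °C, with eight substrate concentrations spanning two orders of magnitude. Incubation lasted 6 or 8 min (linear period). Stopped with (R)-deprenyl on ice, then centrifuged. H2O2 measured by peroxidase-coupled spectrophotometry against an 11–88 µM calibration. Duplicates; Michaelis–Menten fit gave Km, Vmax (nmol/min-mg), Vmax/Km.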

For data set [15], the species on record is Papio hamadryas. The experiment in a line: Activity at baboon liver mitochondrial MAO-B assessed as initial rate of H2O2 production after 8 mins. The gist of the method: as §5
The species entered for data set [16] is Papio hamadryas. The experiment in a line: Ratio of Vmax to Km for baboon liver mitochondrial MAO-B assessed per mg of protein after 8 mins. Summed up: as §5
Data set [17] is filed under the species Papio hamadryas. The experiment in a line: Activity at baboon liver mitochondrial MAO-B assessed as initial rate of H2O2 production after 6 mins assessed per mg of mitochondrial protein. Summed up:
as §5

For data set [18], the species on record is Papio hamadryas. The experiment in a line: Activity at baboon liver mitochondrial MAO-B assessed as initial rate of H2O2 production after 6 mins. Summed up: as §5
For data set [19], the species on record is Papio hamadryas. The experiment in a line: Ratio of Vmax to Km for baboon liver mitochondrial MAO-B assessed per mg of protein after 6 mins. The gist of the method:
as §5

The species named for data set [20] is Papio hamadryas. The experiment in a line: Activity at baboon liver mitochondrial MAO-B assessed as H2O2 production at 250 uM after 15 mins. Summed up: as §3
The species entered for data set [21] is Papio hamadryas. The experiment in a line: Activity at baboon liver mitochondrial MAO-B assessed as H2O2 production at 500 uM after 20 mins. The gist of the method:
as §3

Data set [22] is filed under the species Papio hamadryas. The experiment in a line: Activity at baboon liver mitochondrial MAO-B assessed as H2O2 production at Vmax concentration after 15 mins.
The species named for data set [23] is Papio hamadryas. The experiment in a line: Activity at baboon liver mitochondrial MAO-B assessed as H2O2 production at 250 uM after 15 mins pretreated with MAOB inhibitor (R)-deprenyl.
The species entered for data set [24] is Papio hamadryas. The experiment in a line: Ratio of Vmax to Km for baboon liver mitochondrial MAO-B assessed per mg of protein after 15 mins. The gist of the method:
as §4

For data set [25], the species on record is Papio hamadryas. The experiment in a line: Activity at baboon liver mitochondrial MAO-B assessed as initial rate of H2O2 production after 15 mins. Summed up:
as §4

Data set [26] is filed under the species Papio hamadryas. The experiment in a line: Activity at baboon liver mitochondrial MAO-B assessed as H2O2 production at 250 uM after 6 to 15 mins pretreated with (R)-deprenyl.
The species named for data set [27] is Papio hamadryas. The experiment in a line: Activity at baboon liver mitochondrial MAO-B assessed as initial rate of H2O2 production after 10 mins assessed per mg of mitochondrial protein. The gist of the method:
as §4

The species entered for data set [28] is Papio hamadryas. The experiment in a line: Activity at baboon liver mitochondrial MAO-B assessed as initial rate of H2O2 production after 10 mins. The gist of the method: as §4
For data set [29], the species on record is Papio hamadryas. The experiment in a line: Ratio of Vmax to Km for baboon liver mitochondrial MAO-B assessed per mg of protein after 10 mins. Summed up: as §4

As a reminder, the Vmax is the rate approached at saturating substrate. The term Km denotes the substrate concentration at which the rate is half of its maximum. For the compound `CN1CC=C(c2ccccc2)CC1.Cl`, the Activity worked out at 5% in [1] and 27% in data set [5]. Besides, the Vmax in [2] is 11.7 nmol/min. For the same compound, the Km in [3] came out at 81.8 µM. The Vmax/Km in [4] came out at 0.14 min⁻¹.
Take `CN1CCC(c2ccccc2)C1.O=C(O)C(=O)O` (racemic): the result in [6] was Active. Besides, the Activity in data set [7] stood at 6%; in data set [8], 1.92 µM; in data set [12], 99%. In [9], the Vmax is 8.37 nmol/min. Besides, the Km in data set [10] turned out to be 234 µM. The Vmax/Km in data set [11] is 0.04 min⁻¹.
As to `CN1CCC(c2ccccc2)CC1`, the Vmax result in data set [13] is “inactive”.
On to `NCc1ccccc1`, for which the Activity in [1] came to 5%. Also, the Vmax in data set [14] was 42.4 nmol/min/mg. Also, in data set [15], the Michaelis constant (Km) was determined as 249 µM. In addition, the Vmax/Km in [16] is 0.17 min⁻¹.
`NCCC(=O)c1ccccc1N`: the Activity in [1] is 5%. Besides, the Vmax in data set [17] came to 50 nmol/min/mg. Moreover, the Km in [18] came out at 58.9 µM. For the same compound, the Vmax/Km in [19] was 0.85 min⁻¹.
In the case of `CN1CC2CC2(c2ccccc2)C1.O=C(O)C(=O)O` (racemic), the Activity in data set [20] came out at 27.3 µM; in [22] it was 6%; in data set [23], 1.79 µM; in data set [12], 111%. Moreover, the outcome in data set [21] and in [6] was Active. The Vmax in data set [13] was determined as 16.9 nmol/min. Further, the Vmax/Km in [24] is 0.11 min⁻¹. Besides, in [25], the Michaelis constant (Km) turned out to be 148 µM.
With `CN1CC=C(c2cccn2C)CC1`, the Activity in [26] came out at 5%. Also, the maximum rate (Vmax) in [27] came out at 22.2 nmol/min. The Km in data set [28] amounted to 43.4 µM. Further, in data set [29], the Vmax/Km came out at 0.51 min⁻¹.
`CN1CC=C(c2ccccc2)C1`: the Vmax in [27] was 27.9 nmol/min. Further, the Km in data set [28] was found to be 100 µM. In addition, the Vmax/Km in data set [29] turned out to be 0.28 min⁻¹.
